The text below walks through data of ChEMBL document CHEMBL5113474, “Triazole-substituted phenylboronic acids as tunable lead inhibitors of KPC-2 antibiotic resistance” (Eur J Med Chem, 2022).

≈ marks a conversion by molar mass, not a printed value. Calls of active or inactive are those of the source. The rule behind the calls is not given here. A value given as a limit tells only on which side of the number the result lay.

Data set [1] is described as follows: Inhibition of beta-lactamase KPC-2 (unknown origin). The arrangement: species or system Bacteria.
Data set [2] can be described thus: Inhibition of class C […]beta-lactamase AmpC (unknown origin). The arrangement: species or system Bacteria.
Data set [3] is described as follows: Inhibition of beta-lactamase SHV-12 (unknown origin). Further details: species or system Bacteria.
The subject of data set [4] is Escherichia coli. The data set can be described thus: microbe, parasite or virus in culture. The data set is classed as functional. The following applies: BL21 (DE3), dose 5 µg/ml, time 16-20 hrs.
Data set [5] relates to Escherichia coli. The data set is classed as functional, BL21 (DE3). The following applies: time 16-18 hrs.
The nature of data set [6]: Cytotoxicity against HEK293 cells assessed as cell viability at 5 to 50 ug/ml incubated for 24 hrs by MTT assay relative to control. The following applies: human, at 5 to 50 µg/mL. A general note: Tetrazolium dyes change colour on reduction, which living cells bring about.
Data set [7] relates to Escherichia coli. Nature of the data set: microbe, parasite or virus in culture. The data set is classed as functional. The following applies: BL21 (DE3), dose 50 µg/ml, time 16-20 hrs.
Data set [8] can be described thus: Cytotoxicity against HEK293 cells assessed as cell viability at 5 to 50 ug/ml incubated for 24 hrs in presence of cefotaxime by MTT assay relative to control. The following applies: human, at 5 to 50 µg/mL.
Data set [9] has as its system Escherichia coli. The data set can be described thus: microbe, parasite or virus in culture. The data set is classed as functional. The following applies: BL21 (DE3), dose 50 µg/ml, time 16-20 hrs. This is another data set of the same source.
Data set [10] relates to Escherichia coli. Nature of the data set: Antibacterial activity against Escherichia coli NCTC10418. The data set is classed as functional.
The nature of data set [11]: physchem. The following applies: 0.1 M phosphate buffer, pH 4.3.
The subject of the next data set is Bacteria. Nature of the data set: Inhibition of bacterial beta-lactamase KPC-2 expressed in Escherichia coli BL21 (DE3) using nitrocefin as substrate at 1 uM by spectrophotometric analysis relative to control. In short, it runs like this:
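Purified recombinant KPC-2 tested against the chromogenic β-lactam nitrocefin at 1 µM inhibitor. Hydrolysis was followed as the rise in absorbance at 482 nm (ε482 = 17,400 M-1 cm-1). Activity is expressed as percent inhibition relative to an uninhibited control.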

The test system of data set [12] is Escherichia coli. Nature of the data set: microbe, parasite or virus in culture. The following applies: BL21 (DE3), dose 5 µg/ml, time 16-20 hrs. The data set is classed as functional. The source holds these as a separate data set.
A short description of data set [13]: Inhibition of bacterial beta-lactamase KPC-2 expressed in Escherichia coli BL21 (DE3) using nitrocefin as substrate assessed as inhibition constant by Cheng-Prusoff equation analysis. The arrangement: species or system Bacteria.
The test system of data set [14] is Escherichia coli. Nature of the data set: Potentiation of cefotaxime induced antibacterial activity against Escherichia coli expressing CMY-4/TEM-1 assessed as cefotaxime MIC at 5 ug/ml incubated for 16 to 20 hrs by microdilution method. The following applies: dose 5 µg/ml, time 16-20 hrs. The data set is classed as functional. In short, it runs like this:
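Cefotaxime MIC re-measured with the boronic acid inhibitor held at a fixed 5 μg/mL, lowered from an earlier 50 μg/ml fixed-dose combination; MICs interpreted against CLSI susceptibility categories.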
A general note: Broth dilution looks for growth in wells or tubes with falling amounts of substance.

The nature of data set [15]: Solubility of the compound at 0.1 mM in 0.1 M phosphate buffer. The data set is classed as physicochemical. The following applies: 100 µM.
The nature of data set [16]: Inhibition of beta-lactamase CTX-M (unknown origin). Further details: species or system Bacteria.
A further data set concerns Klebsiella pneumoniae. The data set can be described thus: Antibacterial activity against Klebsiella pneumoniae harboring OXA-48 assessed as bacterial growth inhibition incubated for 16 to 20 hrs by microdilution method. The data set is classed as functional. The following applies: time 16-20 hrs.
For data set [17], the system named is Escherichia coli. Nature of the data set: Antibacterial activity against Escherichia coli expressing CMY-4/TEM-1 assessed as bacterial growth inhibition at 0.06 to 64 ug/ml incubated for 16 to 20 hrs by microdilution method. The following applies: dose 0.06-64 µg/ml, time lower […], time upper 20.0 hrs. The data set is classed as functional, organism-based.

The subject of the next data set is Proteus mirabilis. The data set can be described thus: Antibacterial activity against Proteus mirabilis producing CTX-M-14/CMY-2 assessed as bacterial growth inhibition incubated for 16 to 20 hrs by microdilution method. The data set is classed as functional. The following applies: time 16-20 hrs.
Data set [18] can be described thus: Inhibition of beta-lactamase P99 (unknown origin). The arrangement: species or system Bacteria.
Data set [19] can be described thus: Inhibition of beta-lactamase PDC-3 (unknown origin). Further details: species or system Bacteria.
Data set [20] can be described thus: Inhibition of beta-lactamase OXA (unknown origin). The arrangement: species or system Bacteria.
The nature of data set [21]: Inhibition of Metallo-beta-lactamase VIM-1 (unknown origin). Further details: species or system Bacteria.
Data set [22] in a line: Inhibition of beta-lactamase TEM-1 (unknown origin). Further details: species or system Bacteria.
Data set [23] can be described thus: physchem. The following applies: 0.1 M phosphate buffer.

For orientation: IC50 means the concentration at which inhibition is half-maximal. Low readings indicate higher potency, high ones lower potency. One may read the Ki as the dissociation constant of the complex between target and ligand, obtained from inhibition or displacement. Regarding `O=C(Cc1cccs1)N[C@H](B(O)O)c1cccc(C(=O)O)c1`, the 50% inhibitory concentration (IC50) in data set [1] came out at 60 nM; in data set [3], 40 nM. Besides, in data set [2], the Ki is 1 nM.
The viability is a per cent measure of how many cells are alive, often set against a control. As usually defined, the pKa is the negative logarithm of the acid dissociation constant. Higher therefore signals a group that holds its proton tightly. What is called inhibition is the drop in the measured response relative to a control, in per cent. Read a high inhibition as a strong effect. Regarding `OB(O)c1cccc(-n2cc(-c3ccsc3)nn2)c1`, the MIC with Escherichia coli [4] was 1 µg/mL (≈ 3.69 µM); in the data set on Escherichia coli [7], 0.25 µg/mL (≈ 0.922 µM); in the data set on Escherichia coli [9] it was 0.12 µg/mL (≈ 0.443 µM); in the data set with Escherichia coli [10], greater than 64 µg/mL; against Escherichia coli [12] it was 0.25 µg/mL (≈ 0.922 µM). The “inhibition zone (IZ)” value with Escherichia coli [5] is 29.9 mm. Also, the viability at 24 h in [6] and in data set [8] was greater than 80% each time. Further, the pKa at 100 µM in “physchem [11]” is 8.31. The molecule also returned an inhibition in the data set with Bacteria of 75%. In addition, in data set [13], the Ki turned out to be 38 nM.
On to `OB(O)c1cc(-n2cc(-c3ccsc3)nn2)c(F)cc1F`, for which the MIC with Escherichia coli [4] is 4 µg/mL (≈ 13 µM); in the data set with Escherichia coli [14], 0.12 µg/mL; in the data set on Escherichia coli [7] it was no more than 0.06 µg/mL; with Escherichia coli [9], no more than 0.06 µg/mL; with Escherichia coli [10] it was greater than 64 µg/mL; in the data set on Escherichia coli [12], no more than 0.06 µg/mL. Besides, the “inhibition zone (IZ)” value in the data set on Escherichia coli [5] stood at 28.8 mm. Further, the viability at 24 h in [6] and in [8] was greater than 80% in each case. The molecule also came in with a pKa at 100 µM in the data set “physchem [11]” of 6.27. For the same molecule, the inhibition in the data set with Bacteria was 21%. Moreover, in data set [13], the inhibition constant Ki was 1840 nM.
With `OB(O)c1cc(-n2cc(-c3ccsc3)nn2)cc(F)c1F`, in the data set on Escherichia coli [5], the “inhibition zone (IZ)” value came out at 19.8 mm. The solubility entry in [15] is on record as “Insoluble”. In [13], the Ki came out at 5900 nM.
Consider `CC(C)(O/N=C(/C(=O)NCB(O)O)c1cnc(N)s1)C(=O)O`, for which the affinity in [16] corresponds to a Ki of 4 nM.
On to `C[C@@H](O)[C@H]1C(=O)N2C(C(=O)O)=C(S[C@@H]3CN[C@H](C(=O)N(C)C)C3)[C@H](C)[C@H]12` [MEROPENEM], for which the MIC amounted to 0.5 µg/mL (≈ 1.3 µM) with Klebsiella pneumoniae and 0.25 µg/mL (≈ 0.652 µM) in the data set on Proteus mirabilis. The outcome with Escherichia coli [17] was Active.
As to `[N-]=[N+]=Nc1cccc(B(O)O)c1`, the MIC was 0.25 µg/mL (≈ 1.53 µM) in the data set with Escherichia coli [4]; 1 µg/mL in the data set with Escherichia coli [14]; no more than 0.06 µg/mL in the data set on Escherichia coli [9]; greater than 64 µg/mL against Escherichia coli [10]; no more than 0.06 µg/mL in the data set on Escherichia coli [12]. Moreover, in the data set with Escherichia coli [5], the “inhibition zone (IZ)” value amounted to 31.3 mm. Besides, in “physchem [11]”, the pKa at 100 µM stood at 8.27. This molecule came in with an inhibition in the data set on Bacteria of 34%. The inhibitory constant (Ki) in data set [13] was 450 nM.
For `OB(O)c1cc(Cn2cc(-c3ccsc3)nn2)ccc1F`, the MIC against Escherichia coli [4] was no more than 0.06 µg/mL; with Escherichia coli [7], no more than 0.06 µg/mL; in the data set with Escherichia coli [9], no more than 0.06 µg/mL; with Escherichia coli [10] it was greater than 64 µg/mL; against Escherichia coli [12] it was no more than 0.06 µg/mL. Besides, in the data set on Escherichia coli [5], the “inhibition zone (IZ)” value was 29.9 mm. The molecule further gave a pKa at 100 µM in the data set “physchem [11]” of 10. Also, the inhibition in the data set with Bacteria worked out at 53%. Also, in data set [13], the inhibition constant Ki is 240 nM.
In [2], `O=S(=O)(NCB(O)O)c1ccc(-c2nnn[nH]2)cc1C(F)(F)F` registered a Ki of 0.05 nM.
On to `CO/N=C(\C(=O)N[C@@H]1C(=O)N2C(C(=O)O)=C(COC(C)=O)CS[C@H]12)c1csc(N)n1` [CEFOTAXIME], for which the MIC in the data set on Klebsiella pneumoniae was found to be 2 µg/mL (≈ 4.39 µM).
With `[N-]=[N+]=Nc1ccc(F)c(B(O)O)c1`, the MIC against Escherichia coli [4] was 1 µg/mL (≈ 5.53 µM); in the data set with Escherichia coli [7], 0.5 µg/mL (≈ 2.76 µM); in the data set on Escherichia coli [9], 0.25 µg/mL (≈ 1.38 µM); against Escherichia coli [10], greater than 64 µg/mL; in the data set with Escherichia coli [12], 1 µg/mL (≈ 5.53 µM). Further, in the data set with Escherichia coli [5], the “inhibition zone (IZ)” value is recorded as 25.3 mm. For the same molecule, in the data set “physchem [11]”, the pKa at 100 µM was found to be 6.87. Moreover, the inhibition in the data set on Bacteria amounted to 37%. For the same molecule, the inhibition constant (Ki) in [13] stood at 570 nM.
Take `[N-]=[N+]=NCc1ccc(F)c(B(O)O)c1`: the MIC against Escherichia coli [4] is 0.5 µg/mL (≈ 2.56 µM); in the data set with Escherichia coli [7], no more than 0.06 µg/mL; in the data set with Escherichia coli [9] it was no more than 0.06 µg/mL; with Escherichia coli [10] it was greater than 64 µg/mL; in the data set with Escherichia coli [12] it was no more than 0.06 µg/mL. The “inhibition zone (IZ)” value in the data set on Escherichia coli [5] was found to be 29 mm. In addition, the pKa at 100 µM in the data set “physchem [11]” worked out at 7.22. The inhibition in the data set with Bacteria is 40%. Moreover, in data set [13], the inhibition constant (Ki) came to 410 nM.
Take `O=C(Cc1cccs1)N[C@@H](Cn1cc(-c2cccc(C(=O)O)c2)nn1)B(O)O`: the 50% inhibitory concentration (IC50) in data set [1] was determined as 40 nM; in [3], 140 nM. Moreover, the figures for the Ki in [18] and in data set [19] were 14 nM and 8 nM, respectively.
Consider `O=C(O)c1cccc2c1OB(O)C(NC(=O)C1CCCCC1)C2` (configuration not stated), for which the IC50 in [20] turned out to be 220 nM; in [21], 1000 nM; in [2], 68 nM; in data set [22], 2.6 nM.
Regarding `[N-]=[N+]=Nc1cc(B(O)O)c(F)cc1F`, the MIC was 8 µg/mL (≈ 40.2 µM) against Escherichia coli [4]; 16 µg/mL (≈ 80.4 µM) in the data set on Escherichia coli [7]; 0.12 µg/mL (≈ 0.603 µM) with Escherichia coli [9]; greater than 64 µg/mL with Escherichia coli [10]; no more than 0.06 µg/mL in the data set with Escherichia coli [12]. Also, in the data set with Escherichia coli [5], the “inhibition zone (IZ)” value is given as 23.4 mm. For the same molecule, the viability at 24 h in [6] and in data set [8] was greater than 80% each time. Moreover, the pKa at 100 µM in the data set “physchem [11]” amounted to 6.27. Moreover, the inhibition in the data set on Bacteria worked out at 0%. In addition, the inhibition constant Ki in data set [13] came to 7800 nM.
Take `O=[N+]([O-])c1ccc(F)c(B(O)O)c1`: the “inhibition zone (IZ)” value with Escherichia coli [5] is listed as 30.5 mm. Further, the pKa at 100 µM in “physchem [11]” came to 6.03. In “physchem [23]”, the pKa came out at 6.
As to `NCc1ccc(C(=O)NC2Cc3cccc(C(=O)O)c3OB2O)cc1` (configuration not stated), the concentration for half-maximal inhibition (IC50) in data set [20] came to 2000 nM; in data set [21] it was 61 nM; in data set [2], 270 nM; in data set [22] it was 8.1 nM.
